Measurements: ChEMBL document CHEMBL3351508, “Second-generation antibacterial benzimidazole ureas: discovery of a preclinical candidate with reduced metabolic liability” (J Med Chem, 2014)
Converted amounts (≈) assume the structure as drawn.

How the values were obtained:
DNA gyrase = DNA gyrase (Escherichia coli, UniProt P0AES4+P0AES6); experiment: Inhibition of […] Escherichia coli DNA gyrase A2B2 using pBR322 plasmid DNA as substrate by coupled enzyme reaction assay; format: protein-complex assay
Haemophilus influenzae = experiment: Antibacterial activity against Haemophilus influenzae ATCC 49247 by CLSI method; format: functional
Outline: (§1)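 Broth microdilution MIC in liquid medium following CLSI methods, with ATCC strains. Each run was accepted only if comparator antibiotics fell within their recommended quality-control ranges for the appropriate ATCC strain.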

Staphylococcus aureus [1] = experiment: Antibacterial activity against Staphylococcus aureus ATCC 29213 by CLSI method; format: functional; outline: as §1
Streptococcus pneumoniae = experiment: Antibacterial activity against Streptococcus pneumoniae ATCC 10015 by CLSI method; format: functional; outline: as §1
Enterococcus faecalis = experiment: Antibacterial activity against Enterococcus faecalis ATCC 29212 by CLSI method; format: functional; outline: as §1
Staphylococcus aureus [2] = experiment: Antibacterial activity against Staphylococcus aureus ATCC 29213 by CLSI method in presence of human 50% serum; format: functional; outline: as §1
Enterococcus faecium = experiment: Antibacterial activity against Enterococcus faecium ATCC 49624 by CLSI method; format: functional; outline: as §1
Rattus norvegicus = experiment: Dose normalized AUC in rat at 30 mg/kg, po; format: ADME, organism-based; parameters: dose 30 mg/kg, route oral; conditions: in vivo

| Compound | Ki (DNA gyrase) [nM] | MIC (Haemophilus influenzae) [µg/mL] | MIC (Staphylococcus aureus [1]) [µg/mL] | MIC (Streptococcus pneumoniae) [µg/mL] | MIC (Enterococcus faecalis) [µg/mL] | MIC (Staphylococcus aureus [2]) [µg/mL] | MIC (Enterococcus faecium) [µg/mL] | AUC/dose (Rattus norvegicus) [microg.hr/mL per mg/kg] |
| --- | --- | --- | --- | --- | --- | --- | --- | --- |
| CCNC(=O)Nc1nc2cc(-c3cccnc3)cc(-c3ncccc3F)c2[nH]1 | 6 | 1 (≈ 2.66 µM) | 0.031 (≈ 0.0824 µM) | ≤ 0.008 | 0.016 (≈ 0.0425 µM) | 1 |  |  |
| NC(=O)Nc1nc2cc(-c3cncc(F)c3)cc(-c3ncccn3)c2[nH]1 |  |  | > 8 |  |  | > 8 |  |  |
| CCCC(=O)Nc1nc2cc(-c3cncc(F)c3)cc(-c3ncccn3)c2[nH]1 |  |  | > 8 |  |  | > 8 |  |  |
| CNCC(=O)Nc1nc2cc(-c3cncc(F)c3)cc(-c3ncccn3)c2[nH]1 |  |  | > 8 | > 8 | > 8 | > 8 | > 8 |  |
| CCOC(=O)Nc1nc2cc(-c3cncc(F)c3)cc(-c3ncccn3)c2[nH]1 |  |  | 0.016 (≈ 0.0423 µM) | 0.008 (≈ 0.0211 µM) | 0.016 (≈ 0.0423 µM) | > 8 | 0.016 (≈ 0.0423 µM) |  |
| COCC(=O)Nc1nc2cc(-c3cncc(F)c3)cc(-c3ncccn3)c2[nH]1 |  |  | 0.064 (≈ 0.169 µM) | 0.032 (≈ 0.0846 µM) | 0.032 (≈ 0.0846 µM) | 8 | 0.032 (≈ 0.0846 µM) |  |
| CCNC(=O)Nc1nc2cc(-c3cccnc3)c(F)c(-n3cccn3)c2[nH]1 |  |  | 0.25 (≈ 0.684 µM) | 0.032 (≈ 0.0876 µM) | 0.063 (≈ 0.172 µM) | 2 |  | 10.8 |
| CCNC(=O)Nc1nc2cc(-c3ccc(CN4CCOCC4)nc3)c(F)c(-n3cccn3)c2[nH]1 |  |  | 0.25 (≈ 0.538 µM) | 0.016 (≈ 0.0344 µM) | 0.125 (≈ 0.269 µM) | 1 | 0.5 (≈ 1.08 µM) | 13.8 |
| CCNC(=O)Nc1nc2cc(-c3ccc(CN4CCOCC4)nc3)c(F)c(-n3cc(C)cn3)c2[nH]1 |  |  | 0.063 (≈ 0.132 µM) | 0.016 (≈ 0.0334 µM) | 0.063 (≈ 0.132 µM) | 0.5 | 0.25 (≈ 0.522 µM) | 1.9 |
| CCNC(=O)Nc1nc2cc(-c3cc(C)n(Cc4ccccn4)c(=O)c3)c(F)c(-n3cc(C)cn3)c2[nH]1 |  |  | 0.016 (≈ 0.032 µM) | 0.008 (≈ 0.016 µM) | 0.016 (≈ 0.032 µM) | 0.125 | 0.032 (≈ 0.0639 µM) | 0.2 |
| CCNC(=O)Nc1nc2cc(-c3ccc(C(C)O)nc3)c(F)c(-n3cccn3)c2[nH]1 (stereo not drawn) |  |  | 0.125 (≈ 0.305 µM) | 0.032 (≈ 0.0782 µM) | 0.125 (≈ 0.305 µM) | 3 | 0.5 (≈ 1.22 µM) |  |
| CCNC(=O)Nc1nc2cc(-c3ccc(C(O)CC)nc3)c(F)c(-n3cccn3)c2[nH]1 (stereo not drawn) |  |  | 0.063 (≈ 0.149 µM) | 0.032 (≈ 0.0756 µM) | 0.125 (≈ 0.295 µM) | 2 | 0.25 (≈ 0.59 µM) | 7.2 |
| CCNC(=O)Nc1nc2cc(-c3ccc([C@@H](O)CC)nc3)c(F)c(-n3cccn3)c2[nH]1 |  |  | 0.063 (≈ 0.149 µM) | 0.016 (≈ 0.0378 µM) | 0.063 (≈ 0.149 µM) | 1 | 0.5 (≈ 1.18 µM) | 8.4 |
| CCNC(=O)Nc1nc2cc(-c3ccc([C@H](O)CC)nc3)c(F)c(-n3cccn3)c2[nH]1 |  |  | 0.25 (≈ 0.59 µM) | 0.063 (≈ 0.149 µM) | 0.063 (≈ 0.149 µM) | 4 | 0.25 (≈ 0.59 µM) |  |
| CCNC(=O)Nc1nc2cc(-c3cnc(C(C)(C)O)nc3)cc([C@H]3CCCO3)c2[nH]1 |  |  | 0.125 (≈ 0.305 µM) | 0.032 (≈ 0.078 µM) | 0.063 (≈ 0.153 µM) | 0.25 | 0.5 (≈ 1.22 µM) | 4.3 |
| CCNC(=O)Nc1nc2cc(-c3cnc(C(C)(C)O)nc3)cc([C@@H]3CCCO3)c2[nH]1 |  |  | 1 (≈ 2.44 µM) | 0.5 (≈ 1.22 µM) | 1 (≈ 2.44 µM) | 2 | 2 (≈ 4.87 µM) |  |
| CCNC(=O)Nc1nc2cc(-c3cnc(C(C)(C)O)nc3)c(F)c([C@@H]3CCCO3)c2[nH]1 |  |  | 0.5 (≈ 1.17 µM) | 0.25 (≈ 0.583 µM) | 0.5 (≈ 1.17 µM) | 4 | 2 (≈ 4.67 µM) |  |
| CCNC(=O)Nc1nc2c(-n3cccn3)cc(-c3cccnc3)cc2[nH]1 |  |  | 0.25 (≈ 0.72 µM) | 0.016 (≈ 0.0461 µM) | 0.063 (≈ 0.181 µM) | 4 |  | 5.7 |
| CCNC(=O)Nc1nc2cc(-c3cccnc3)cc(C3CCCO3)c2[nH]1 (racemic) |  |  | 1 (≈ 2.85 µM) | 0.125 (≈ 0.356 µM) | 0.25 (≈ 0.711 µM) | 4 |  |  |
| CCNC(=O)Nc1nc2cc(-c3cncnc3)cc(C3CCCO3)c2[nH]1 (racemic) |  |  | 1 (≈ 2.84 µM) | 0.125 (≈ 0.355 µM) | 0.5 (≈ 1.42 µM) | 2 | 1 (≈ 2.84 µM) | 10.5 |
| CCNC(=O)Nc1nc2cc(-c3ccn(C)c(=O)c3)cc(C3CCCO3)c2[nH]1 (racemic) |  |  | 0.75 (≈ 1.97 µM) | 0.016 (≈ 0.0419 µM) | 0.25 (≈ 0.655 µM) | 0.75 | 0.25 (≈ 0.655 µM) |  |
| CCNC(=O)Nc1nc2cc(-c3cc(C)n(Cc4ccccn4)c(=O)c3)cc(C3CCCO3)c2[nH]1 (racemic) |  |  | 0.125 (≈ 0.265 µM) | 0.008 (≈ 0.0169 µM) | 0.125 (≈ 0.265 µM) | 0.25 | 0.25 (≈ 0.529 µM) |  |
| CCNC(=O)Nc1nc2cc(-c3ccc(C(C)(C)O)nc3)cc(C3CCCO3)c2[nH]1 (racemic) |  |  | 0.5 (≈ 1.22 µM) | 0.063 (≈ 0.154 µM) | 0.25 (≈ 0.611 µM) | 2 | 1 (≈ 2.44 µM) | 2.6 |
| CCNC(=O)Nc1nc2cc(-c3cnc(C(C)(C)O)nc3)cc(C3CCCO3)c2[nH]1 (racemic) |  |  | 0.25 (≈ 0.609 µM) | 0.032 (≈ 0.078 µM) | 0.25 (≈ 0.609 µM) | 0.5 | 0.5 (≈ 1.22 µM) | 5.5 |
| CCNC(=O)Nc1nc2cc(-c3cnc(C(C)(C)O)nc3)c(F)c(C3CCCO3)c2[nH]1 (racemic) |  |  | 0.063 (≈ 0.147 µM) | 0.032 (≈ 0.0747 µM) | 0.125 (≈ 0.292 µM) | 0.5 | 0.5 (≈ 1.17 µM) |  |
